From PubChem BioAssay AID602424 (Sanford-Burnham Center for Chemical Genomics, 2012)
Activity calls are given as the source filed them.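 How the source made its calls: active means IC50 at or below 20 µM; inactive means the rest.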

target: Glucose-6-phosphate 1-dehydrogenase (Homo sapiens) (UniProt P11413); assay: blockers of human G6PD activity – biochemical, fluorescence, dose response, set 4, selectivity assay for PfG6PD antimalarial inhibitor project, SAR follow-up (AID 602424); conditions: recombinant human G6PD, NADPH-diaphorase-resazurin fluorescence
Method in brief: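 Benchmarks – no-substrate wells as low control · System – human G6PD enzyme · Schedule – 90 min dark incubation, room temperature · Measured by – resazurin-diaphorase fluorescence, Ex 530 nm, Em 590 nm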

Glucose-6-phosphate 1-dehydrogenase (Homo sapiens), sequence (P11413 whole entry, looked up): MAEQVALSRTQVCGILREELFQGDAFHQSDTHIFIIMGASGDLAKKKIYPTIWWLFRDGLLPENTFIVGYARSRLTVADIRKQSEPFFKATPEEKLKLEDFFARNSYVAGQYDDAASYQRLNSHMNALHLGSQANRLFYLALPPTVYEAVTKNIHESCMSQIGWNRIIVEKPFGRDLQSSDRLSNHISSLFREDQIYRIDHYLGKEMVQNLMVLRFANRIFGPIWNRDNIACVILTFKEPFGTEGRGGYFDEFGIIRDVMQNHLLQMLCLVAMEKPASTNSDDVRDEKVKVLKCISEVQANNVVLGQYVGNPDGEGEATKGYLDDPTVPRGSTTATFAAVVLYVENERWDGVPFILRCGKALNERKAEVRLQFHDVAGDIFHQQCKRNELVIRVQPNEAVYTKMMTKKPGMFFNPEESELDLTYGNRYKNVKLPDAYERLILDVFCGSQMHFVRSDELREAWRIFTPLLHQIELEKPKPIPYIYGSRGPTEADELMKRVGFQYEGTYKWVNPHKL

IC50, inactive:
CCCN1CCCCC1CNC(=O)c1ccc2c(c1)NC(=O)c1ccccc1S2 (configuration not stated) > 80 µM
O=C(NC[C@H]1CCCN1)c1ccc2c(c1)NC(=O)c1ccccc1S2 > 80 µM
CCCN1CCC(NC(=O)c2ccc3c(c2)NC(=O)c2ccccc2S3)C1 (configuration not stated) > 80 µM
O=C(NCC1CCCCN1)c1ccc2c(c1)NC(=O)c1ccccc1S2 (configuration not stated) > 80 µM
CCN1CCC[C@@H]1CNC(=O)c1ccc2c(c1)NC(=O)c1cc(C)ccc1S2 > 80 µM
CN1CCC(NC(=O)c2ccc3c(c2)NC(=O)c2ccccc2S3)C1 (configuration not stated) > 80 µM
CCCN1CCC[C@@H]1CNC(=O)c1ccc2c(c1)NC(=O)c1ccccc1S2 > 80 µM
CCCCCCN1CCCC1CNC(=O)c1ccc2c(c1)NC(=O)c1ccccc1S2 (configuration not stated) > 80 µM
CCN1CCC(NC(=O)c2ccc3c(c2)NC(=O)c2ccccc2S3)C1 (configuration not stated) > 80 µM
CCN1CCC[C@@H]1CNC(=O)c1ccc2c(c1)NC(=O)c1ccccc1N2 > 80 µM
CCCCN1CCCC1CNC(=O)c1ccc2c(c1)NC(=O)c1ccccc1S2 (configuration not stated) > 80 µM
CCN1CCC[C@@H]1CNC(=O)c1ccc2c(c1)NC(=O)c1cc(F)ccc1S2 > 80 µM
CCN1CCC[C@@H]1CNC(=O)c1ccc2c(c1)NC(=O)c1ccc(F)cc1S2 > 80 µM
CCN1CCCCC1CNC(=O)c1ccc2c(c1)NC(=O)c1ccccc1S2 (configuration not stated) > 80 µM
CCN1CCC[C@@H]1CNC(=O)c1ccc2c(c1)NC(=O)c1cccc(C)c1S2 > 80 µM
CN1CCCC1CNC(=O)c1ccc2c(c1)NC(=O)c1ccccc1S2 (configuration not stated) > 80 µM
CN1CCCCC1CNC(=O)c1ccc2c(c1)NC(=O)c1ccccc1S2 (configuration not stated) > 80 µM
